Columns and labels:
[1] = tested on: Plasmodium falciparum; test: Antiplasmodial activity against chloroquine-resistant ring stage Plasmodium falciparum W2 infected in human red blood cells after 48 hrs; type: functional, organism-based; conditions: W2, 48 h
[2] = tested on: Plasmodium falciparum; test: Antiplasmodial activity against chloroquine-sensitive ring stage Plasmodium falciparum 3D7 infected in human red blood cells after 48 hrs; type: functional, organism-based; conditions: 3D7, 48 h
[3] = tested on: Plasmodium falciparum; test: Antiplasmodial activity against chloroquine and pyrimethamine-resistant ring stage Plasmodium falciparum V1/S infected in human red blood cells after 48 hrs; type: functional, organism-based
[4] = tested on: Plasmodium falciparum; test: Antiplasmodial activity against chloroquine-sensitive, mefloquine-resistant ring stage Plasmodium falciparum D6 infected in human red blood cells after 48 hrs; type: functional, organism-based; conditions: D6, 48 h
[5] = Selectivity index, ratio of IC50 for african green monkey Vero cells to IC50 for chloroquine-resistant ring stage Plasmodium falciparum W2; type: toxicity, cell-based; conditions: read-out: Ratio IC50
Outline: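 Vero IC50 divided by W2 IC50. Vero: 15000 cells/well adhered overnight, then log dilutions from 30 mg/mL DMSO stock for 48 h. MTT 0.5 mg/mL final for 2 h at 37 C, formazan dissolved in 95% ethanol, A570 read against DMSO vehicle as 100% viability. W2: 48 h YOYO-1 flow-cytometric growth assay in human erythrocytes.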

[6] = tested on: Plasmodium falciparum; test: Resistance index, ratio of IC50 for chloroquine-resistant ring stage Plasmodium falciparum W2 to IC50 for chloroquine-sensitive ring stage Plasmodium falciparum 3D7; type: functional
Outline: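 W2 IC50 divided by 3D7 IC50. Both were measured by 48 h YOYO-1 flow-cytometric growth assay on sorbitol-synchronised 1% ring-stage cultures in human erythrocytes at 37 C under 3% O2.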

[7] = tested on: Heme; test: Binding affinity to heme by UV-visible titration
Outline: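 Hematin monomer (FPIX-OH, 10 μM) in pH 5.5 HEPES-buffered 40% DMSO v/v at 25 C, titrated with ligand from 100 μM solution until above hematin concentration. Stirred 1 min per addition; spectra 230–500 nm, Soret change at 402 nm. Absorbance dilution-corrected, nonlinear fit for Kd; Kass calculated from Kd.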

[8] = tested on: Nucleic Acid; test: Binding affinity to s(GATCCTAGGATC)2-DNA by fluorescence spectroscopy; type: nucleic-acid assay
Outline: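 Buffer 0.01 M phosphate pH 7.4, 0.1 M NaCl, 25.0 C, 1 cm quartz cuvettes. Fluorescence: excitation 339 nm, emission 450–500 nm. Dilution-corrected intensity change fitted to single-site binding for Kd; Kass taken as 1/Kd.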

[9] = Inhibition of Plasmodium falciparum falcipain 2
[10] = Inhibition of Plasmodium falciparum falcipain 3
[11] = tested on: Vero; test: Cytotoxicity against african green monkey Vero cells after 48 hrs by MTT assay; type: cell-based; conditions: Chlorocebus sabaeus
Outline: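 Vero monkey kidney cells in DMEM with 10% FBS at 37 C, 7% CO2; seeded 15000 cells/well and adhered overnight. Log dilutions from 30 mg/mL DMSO stock, 48 h exposure. MTT at 0.5 mg/mL final for 2 h; formazan dissolved in 95% ethanol, read at 570 nm. Viability relative to DMSO-medium wells; IC50 from concentration–viability curve; doxorubicin as standard.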

Row | Structure (SMILES) | IC50 [1] [nM] | IC50 [2] [nM] | IC50 [3] [nM] | IC50 [4] [nM] | selectivity ratio [5] | Ratio IC50 [6] | Ka [7] [×10⁶ /M] | Ka [8] [×10⁶ /M] | IC50 [9] [nM] | IC50 [10] [nM] | IC50 [11] [nM]
1 | CCN(CC)c1c2ccccc2[n+](C)c2c1[nH]c1ccccc12.[Cl-] | 1250 | 2200 | 1770 | 1290 | 2 | 0.7 | 0.19 | 0.47 | 18000 | 46300 | –
2 | CCN(CC)CCNc1c2ccccc2[n+](C)c2c1[nH]c1ccccc12.[Cl-] | – | 130 | 72 | 70 | 34 | 1.2 | 0.41 | 1.14 | > 50000 | – | –
3 | CN(C)CCCNc1c2ccccc2[n+](C)c2c1[nH]c1ccccc12.[Cl-] | 20 | 24 | 51 | 46 | 109 | 0.4 | 0.066 | 3 | 34000 | > 50000 | –
4 | CC(C)NCCCNc1c2ccccc2[n+](C)c2c1[nH]c1ccccc12.[Cl-] | – | 26.1 | 28 | 34 | 125 | 0.8 | 0.2 | 5 | > 25000 | – | –
5 | CN(C)CCNc1c2ccccc2[n+](C)c2c1[nH]c1ccccc12.[Cl-] | – | 62 | 85 | 66 | 111 | 0.8 | 0.12 | 3.1 | > 50000 | – | –
6 | C[n+]1c2ccccc2c(NCCCCN)c2[nH]c3ccccc3c21.[Cl-] | 65 | 190 | 422 | 245 | 1310 | 0.2 | 0.147 | 1.4 | – | – | > 85000
7 | C[n+]1c2cc(Cl)ccc2c(NC2CCNCC2)c2[nH]c3ccccc3c21.[Cl-] | 45 | 65 | 52 | 70 | 98 | 0.9 | 0.18 | 4.5 | 5600 | – | –
8 | CCN(CC)Cc1ccc(Nc2c3ccccc3[n+](C)c3c2[nH]c2ccccc23)cc1O.[Cl-] | 52 | 56 | 15 | 24 | 17 | 3.5 | 0.075 | 0.8 | 15200 | – | –
9 | CCN(CC)CCCNc1c2ccccc2[n+](C)c2c1[nH]c1ccccc12.[Cl-] | – | 20 | 29 | – | 78 | 1.1 | 0.127 | 9.1 | – | – | –
10 | C[n+]1c2ccccc2c(NCCN)c2[nH]c3ccccc3c21.[Cl-] | 89 | 115 | 156 | 107 | 678 | 0.6 | 0.127 | 0.85 | 6300 | > 25000 | 60000
11 | C[n+]1c2ccccc2c(Nc2cccnc2)c2[nH]c3ccccc3c21.[Cl-] | 180 | 247 | 279 | 166 | 14 | 0.6 | 0.17 | 1 | 9320 | – | –
12 | C[n+]1c2ccccc2c(NCCCN2CCCCC2)c2[nH]c3ccccc3c21.[Cl-] | – | 23 | 28 | 34 | 56 | 1.3 | 0.161 | 5.3 | – | – | 20000

From ChEMBL document CHEMBL1671820, “Incorporation of basic side chains into cryptolepine scaffold: structure-antimalarial activity relationships and mechanistic studies” (J Med Chem, 2011)
